The source of these data is ChEMBL document CHEMBL4811229, “Leveraging Peptaibol Biosynthetic Promiscuity for Next-Generation Antiplasmodial Therapeutics” (J Nat Prod, 2021).

One series relates to Plasmodium falciparum. The series can be described thus: Antiplasmodial activity against multidrug-resistant Plasmodium falciparum Dd2 infected in human A-positive erythrocytes assessed as reduction in parasitemia incubated for 72 hrs by fluorescence-based SYBR-Green-1 assay. Format: functional, organism-based. To be noted: Dd2, Erythrocyte.
The nature of series [1]: Selectivity index, ratio of EC50 for human HepG2 cells to EC50 for antiplasmodial activity against multidrug-resistant Plasmodium falciparum Dd2 infected in human A-positive erythrocytes. The format is toxicity, cell-based. To be noted: read-out: Ratio EC50.
The next series deals with HepG2. Description: Cytotoxicity against human HepG2 cells assessed as decrease in cell viability measured after 48 hrs by MTS assay. Format: cell-based. To be noted: HepG2, 48 h. The method, boiled down: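 After 48 h at 37 °C and 5% CO2, MTS was added for 4 h and absorbance read at 490 nm. Values were normalized to Triton X-100-lysed wells (0% growth) and untreated wells. EC50 is the mean of triplicate experiments.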
In general terms: Tetrazolium dyes change colour on reduction, which living cells bring about.

Where a SMILES comes first, the peptide text is derived from it. [ ]: non-standard residue; d: D form. The star is where a group is joined. X1 = CC(C)C[C@@H](C[N+]1=C2CCCN2CCC1)N*; Leu(ol) = CC(C)C[C@H](N)CO; dIva = CC[C@@](C)(N)C(=O)O; Pip = O=C(O)[C@@H]1CCCCN1; Iva = CC[C@](C)(N)C(=O)O; Aib = CC(C)(N)C(=O)O; βAla = NCCC(=O)O

One may read the EC50 as the concentration at which the effect is half-maximal. For the compound `CC[C@H](C)[C@H](NC(=O)C(C)(C)NC(=O)[C@H](CCC(N)=O)NC(=O)C(C)(C)NC(=O)C(C)(C)NC(=O)[C@H](C)NC(=O)[C@H](C)NC(=O)[C@H](C)NC(=O)C(C)(C)NC(C)=O)C(=O)NC(C)(C)C(=O)NCC(=O)N[C@@H](CC(C)C)C(=O)NC(C)(C)C(=O)N1CCC[C@H]1C(=O)N[C@H](C(=O)NC(C)(C)C(=O)N[C@](C)(CC)C(=O)N[C@@H](CCC(N)=O)C(=O)N[C@@H](CCC(N)=O)C(=O)N[C@H](CO)Cc1ccccc1)C(C)C`, the EC50 came to 520 nM with Plasmodium falciparum and 3350 nM in the series with HepG2. Also, the selectivity ratio in series [1] was 6.
In the case of `CCCCCCCC(=O)NC(C)(C)C(=O)NCC(=O)N[C@@H](CC(C)C)C(=O)NC(C)(C)C(=O)NCC(=O)NCC(=O)N[C@H](C(=O)NC(C)(C)C(=O)NCC(=O)N[C@H](C(=O)N[C@H](CO)CC(C)C)C(C)C)C(C)C`, in series [1], the selectivity ratio was greater than 10.
In the case of `CC[C@H](C)[C@H](NC(=O)[C@H](C)NC(=O)[C@@H]1CCCN1C(=O)C(C)(C)NC(=O)[C@H](CC(C)C)NC(=O)[C@H](CCC(N)=O)NC(=O)C(C)(C)NC(C)=O)C(=O)NC(C)(C)C(=O)N1CCC[C@H]1C(=O)NC(C)(C)C(=O)N[C@@H](CC(C)C)C(=O)N[C@](C)(CC)C(=O)N1CCC[C@H]1C(=O)N[C@H](CO)CC(C)C`, the EC50 with Plasmodium falciparum is 630 nM; in the series with HepG2, greater than 25000 nM. The selectivity ratio in series [1] is greater than 40.
In the case of `CCCCCCCC(=O)NC(C)(C)C(=O)NCC(=O)N[C@@H](CC(C)C)C(=O)NC(C)(C)C(=O)NCC(=O)NCC(=O)N[C@H](C(=O)NC(C)(C)C(=O)NCC(=O)N[C@H](C(=O)N[C@H](CO)CC(C)C)[C@@H](C)CC)C(C)C`, in series [1], the selectivity ratio was greater than 8.
Consider `CC[C@H](C)[C@H](NC(=O)[C@H](CO)NC(=O)[C@@H]1CCCN1C(=O)C(C)(C)NC(=O)[C@H](CC(C)C)NC(=O)[C@H](CC(N)=O)NC(=O)C(C)(C)NC(C)=O)C(=O)NC(C)(C)C(=O)N1CCC[C@H]1C(=O)NC(C)(C)C(=O)N[C@@H](CC(C)C)C(=O)N[C@](C)(CC)C(=O)N1CCC[C@H]1C(=O)N[C@H](CO)CC(C)C`, for which the figures for the EC50 in the series on Plasmodium falciparum and with HepG2 were 520 nM and greater than 25000 nM, respectively. Also, in series [1], the selectivity ratio is greater than 48.
The corresponding values for `CC[C@@](C)(NC(=O)[C@H](CC(C)C)NC(=O)C(C)(C)NC(=O)[C@@H]1CCCN1C(=O)C(C)(C)NC(=O)[C@@H](NC(=O)[C@H](C)NC(=O)[C@@H]1CCCN1C(=O)C(C)(C)NC(=O)[C@H](CC(C)C)NC(=O)[C@H](CCC(N)=O)NC(=O)C(C)(C)NC(C)=O)C(C)C)C(=O)N1CCC[C@H]1C(=O)N[C@H](CO)CC(C)C` are 1320 nM, greater than 25000 nM and greater than 19.
The corresponding values for `CCCCCCCC(=O)NC(C)(C)C(=O)NCC(=O)N[C@@H](CC(C)C)C(=O)NC(C)(C)C(=O)NCC(=O)NCC(=O)N[C@@H](CC(C)C)C(=O)NC(C)(C)C(=O)NCC(=O)N[C@H](C(=O)N[C@H](CO)CC(C)C)[C@@H](C)CC` are 930 nM, 8090 nM and 9.
The corresponding values for `CC[C@](C)(NC(=O)[C@H](CC(C)C)NC(=O)[C@H](C)NC(=O)C(C)(C)NC(=O)[C@@H]1CCCCN1C(=O)C(C)(C)NC(=O)C(C)(C)NC(=O)CNC(=O)CCNC(=O)[C@H](CC(C)C)NC(=O)C(C)(C)NC(=O)C(C)(C)NC(=O)[C@@H]1CCCCN1C(=O)C(C)(C)NC(=O)[C@@H]1CCCCN1C(C)=O)C(=O)N[C@@H](CC(C)C)C[N+]1=C2CCCN2CCC1` (Ac-[Pip][Aib][Pip][Aib][Aib]L[βAla]G[Aib][Aib][Pip][Aib]AL[Iva]-X1) are 390 nM, greater than 25000 nM and greater than 64.
Regarding `CC[C@H](C)[C@H](NC(=O)[C@H](C)NC(=O)[C@@H]1CCCN1C(=O)C(C)(C)NC(=O)[C@H](CC(C)C)NC(=O)[C@H](CC(N)=O)NC(=O)[C@@](C)(CC)NC(C)=O)C(=O)NC(C)(C)C(=O)N1CCC[C@H]1C(=O)N[C@](C)(CC)C(=O)N[C@@H](CC(C)C)C(=O)NC(C)(C)C(=O)N1CCC[C@H]1C(=O)N[C@H](CO)CC(C)C` (Ac-[dIva]NL[Aib]PAI[Aib]P[dIva]L[Aib]P[Leu(ol)]), the selectivity ratio in series [1] is greater than 40.
In the case of `CC[C@H](C)[C@H](NC(=O)[C@H](CO)NC(=O)[C@@H]1CCCN1C(=O)C(C)(C)NC(=O)[C@H](CC(C)C)NC(=O)[C@H](CC(N)=O)NC(=O)[C@@](C)(CC)NC(C)=O)C(=O)NC(C)(C)C(=O)N1CCC[C@H]1C(=O)N[C@](C)(CC)C(=O)N[C@@H](CC(C)C)C(=O)NC(C)(C)C(=O)N1CCC[C@H]1C(=O)N[C@H](CO)CC(C)C` (Ac-[dIva]NL[Aib]PSI[Aib]P[dIva]L[Aib]P[Leu(ol)]), the selectivity ratio in series [1] was greater than 48.
With `CC[C@H](C)[C@H](NC(=O)[C@H](CC(C)C)NC(=O)[C@H](CCC(N)=O)NC(=O)[C@@](C)(CC)NC(C)=O)C(=O)NC(C)(C)C(=O)N1CCC[C@H]1C(=O)N[C@](C)(CC)C(=O)N[C@@H](CC(C)C)C(=O)NC(C)(C)C(=O)N1CCC[C@H]1C(=O)N[C@H](CO)CC(C)C` (Ac-[dIva]QLI[Aib]P[dIva]L[Aib]P[Leu(ol)]), the selectivity ratio in series [1] is greater than 250.
With `CC[C@H](C)[C@H](NC(=O)[C@H](C)NC(=O)[C@@H]1CCCN1C(=O)C(C)(C)NC(=O)[C@H](CC(C)C)NC(=O)[C@H](CCC(N)=O)NC(=O)[C@@](C)(CC)NC(C)=O)C(=O)NC(C)(C)C(=O)N1CCC[C@H]1C(=O)N[C@](C)(CC)C(=O)N[C@@H](CC(C)C)C(=O)NC(C)(C)C(=O)N1CCC[C@H]1C(=O)N[C@H](CO)CC(C)C` (Ac-[dIva]QL[Aib]PAI[Aib]P[dIva]L[Aib]P[Leu(ol)]), the selectivity ratio in series [1] is greater than 76. For the same compound, the EC50 in the series with HepG2 is greater than 25000 nM.
With `CCCCCCCC(=O)NC(C)(C)C(=O)NCC(=O)N[C@@H](CC(C)C)C(=O)NC(C)(C)C(=O)NCC(=O)NCC(=O)N[C@@H](CC(C)C)C(=O)NC(C)(C)C(=O)NCC(=O)N[C@@H](CC(C)C)C(=O)N[C@H](CO)CC(C)C` (HELM PEPTIDE1{[CCCCCCCC(=O)[*:2]].[Aib].G.L.[Aib].G.G.L.[Aib].G.L.[CC(C)C[C@@H](CO)N[*:1]]}$$$$V2.0), the selectivity ratio in series [1] was greater than 11.
Turning to `CCCCCCCC(=O)NC(C)(C)C(=O)NCC(=O)N[C@@H](CC(C)C)C(=O)NC(C)(C)C(=O)NCC(=O)NCC(=O)N[C@H](C(=O)NC(C)(C)C(=O)NCC(=O)N[C@@H](CC(C)C)C(=O)N[C@H](CO)CC(C)C)C(C)C` (HELM PEPTIDE1{[CCCCCCCC(=O)[*:2]].[Aib].G.L.[Aib].G.G.V.[Aib].G.L.[CC(C)C[C@@H](CO)N[*:1]]}$$$$V2.0), the selectivity ratio in series [1] was greater than 28.
Still for that read-out and setting: the figure for `CC[C@H](C)[C@H](NC(=O)[C@H](C)NC(=O)[C@@H]1CCCN1C(=O)C(C)(C)NC(=O)[C@H](CC(C)C)NC(=O)[C@H](CCC(N)=O)NC(=O)C(C)(C)NC(C)=O)C(=O)NC(C)(C)C(=O)N1CCC[C@H]1C(=O)NC(C)(C)C(=O)N[C@@H](CC(C)C)C(=O)NC(C)(C)C(=O)N1CCC[C@H]1C(=O)N[C@H](CO)CC(C)C` (HELM PEPTIDE1{[ac].[Aib].Q.L.[Aib].P.A.I.[Aib].P.[Aib].L.[Aib].P.[CC(C)C[C@@H](CO)N[*:1]]}$$$$V2.0) is greater than 86; for `CC[C@H](C)[C@H](NC(=O)[C@H](CO)NC(=O)[C@@H]1CCCN1C(=O)C(C)(C)NC(=O)[C@H](CC(C)C)NC(=O)[C@H](CCC(N)=O)NC(=O)C(C)(C)NC(C)=O)C(=O)NC(C)(C)C(=O)N1CCC[C@H]1C(=O)NC(C)(C)C(=O)N[C@@H](CC(C)C)C(=O)NC(C)(C)C(=O)N1CCC[C@H]1C(=O)N[C@H](CO)CC(C)C` (HELM PEPTIDE1{[ac].[Aib].Q.L.[Aib].P.S.I.[Aib].P.[Aib].L.[Aib].P.[CC(C)C[C@@H](CO)N[*:1]]}$$$$V2.0) it is greater than 14.
Same read-out and setting: the figure for `CC[C@H](C)[C@H](NC(=O)[C@H](CO)NC(=O)[C@@H]1CCCN1C(=O)C(C)(C)NC(=O)[C@H](CC(C)C)NC(=O)[C@H](CC(N)=O)NC(=O)[C@@](C)(CC)NC(C)=O)C(=O)NC(C)(C)C(=O)N1CCC[C@H]1C(=O)NC(C)(C)C(=O)N[C@@H](CC(C)C)C(=O)NC(C)(C)C(=O)N1CCC[C@H]1C(=O)N[C@H](CO)CC(C)C` (HELM PEPTIDE1{[ac].[CC[C@@](C)(N[*:1])C(=O)[*:2]].N.L.[Aib].P.S.I.[Aib].P.[Aib].L.[Aib].P.[CC(C)C[C@@H](CO)N[*:1]]}$$$$V2.0) is greater than 43.
Same read-out and setting: the figure for `CC[C@@](C)(NC(C)=O)C(=O)N[C@@H](CC(N)=O)C(=O)N[C@@H](CC(C)C)C(=O)NC(C)(C)C(=O)N1CCC[C@H]1C(=O)N[C@@H](CO)C(=O)N[C@H](C(=O)NC(C)(C)C(=O)N1CCC[C@H]1C(=O)NC(C)(C)C(=O)N[C@@H](CC(C)C)C(=O)NC(C)(C)C(=O)N1CCC[C@H]1C(=O)N[C@H](CO)CC(C)C)C(C)C` (HELM PEPTIDE1{[ac].[CC[C@@](C)(N[*:1])C(=O)[*:2]].N.L.[Aib].P.S.V.[Aib].P.[Aib].L.[Aib].P.[CC(C)C[C@@H](CO)N[*:1]]}$$$$V2.0) is greater than 40.
`CC[C@H](C)[C@H](NC(=O)[C@H](C)NC(=O)[C@@H]1CCCN1C(=O)C(C)(C)NC(=O)[C@H](CC(C)C)NC(=O)[C@H](CCC(N)=O)NC(=O)[C@@](C)(CC)NC(C)=O)C(=O)NC(C)(C)C(=O)N1CCC[C@H]1C(=O)NC(C)(C)C(=O)N[C@@H](CC(C)C)C(=O)NC(C)(C)C(=O)N1CCC[C@H]1C(=O)N[C@H](CO)CC(C)C` (HELM PEPTIDE1{[ac].[CC[C@@](C)(N[*:1])C(=O)[*:2]].Q.L.[Aib].P.A.I.[Aib].P.[Aib].L.[Aib].P.[CC(C)C[C@@H](CO)N[*:1]]}$$$$V2.0): the selectivity ratio in series [1] was greater than 78.
